Results on 8 compounds are retold here after ChEMBL document CHEMBL1139008, “Synthesis and antiviral evaluation of alkoxyalkyl derivatives of 9-(S)-(3-hydroxy-2-phosphonomethoxypropyl)adenine against cytomegalovirus and orthopoxviruses” (J Med Chem, 2006).

In assay [1] the test system is Human betaherpesvirus 5. The assay can be described thus: Antiviral activity against HCMV AD-169 replication. It counts as functional, organism-based. The settings on record: Human betaherpesvirus 5, AD-169. The method in brief:
(§1)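 Plaque reduction used HCMV AD-169 in HFF cells (plated 2 days ahead) or MCMV Smith in MEF cells (plated 1 day ahead), at 20-30 PFU/well in triplicate with 1 h adsorption. Infected cells were then given MEM (2% FBS) with compound diluted 1:5 from 100 µM. Plates ran 7 days (MCMV) or 8 days (HCMV) at 37 °C, followed by 6 h neutral red staining. EC50 is the concentration giving 50% plaque reduction.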

Assay [2] concerns Vaccinia virus. Description: Antiviral activity against Vaccinia virus Copenhagen replication in HFF cells. In kind it is functional, organism-based. The settings on record: Orthopoxvirus vaccinia.
The subject of assay [3] is Cowpox virus. Description: Antiviral activity against Cowpox virus Brighton replication in HFF cells. It counts as functional, organism-based.
Assay [4] relates to Murid betaherpesvirus 1. Description: Antiviral activity against MCMV Smith replication. In kind it is functional, organism-based. The conditions noted are these: Murid betaherpesvirus 1, Smith. The gist of the method:
as §1

In assay [5] the test system is HFF. The assay can be described thus: Selectivity index, CC50 in HFF cell/ EC50 against MCMV. It counts as functional. The gist of the method: (§2)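 Selectivity index is the ratio of CC50 (HFF neutral red uptake) to EC50 from the matching plaque reduction assay.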
For assay [6], the system named is HFF. Description: Cytotoxicity against HFF cell. In kind it is functional. The conditions noted are these: Homo sapiens.
The subject of assay [7] is HFF. Description: Selectivity index, CC50 in HFF cell/ EC50 against cowpox virus. It counts as functional. The gist of the method: as §2
Assay [8] deals with HFF. The assay can be described thus: Selectivity index, CC50 in HFF cell/ EC50 against vaccinia virus. In kind it is functional. The gist of the method:
as §2

Assay [9] relates to HFF. Description: Selectivity index, CC50 in HFF cell/ EC50 against HCMV. It counts as functional. The gist of the method:
as §2

One may read the EC50 as the concentration that produces a half-maximal response. Lower therefore signals higher potency in that assay. Turning to `CCCCCCCCCCCCCCCCCCOCCOP(=O)(O)CO[C@H](CO)Cn1ccc(N)nc1=O`, the EC50 amounted to 0.9 nM in [1], 200 nM in [2], 300 nM in [3] and 1 nM in [4].
What is called CC50 is the concentration at which the toxic effect on the cells reaches its halfway point. A higher CC50 goes with lower toxicity to the cells. Consider `CCCCCCCCCCCCCCCCOCCCOP(=O)([O-])CO[C@H](CO)Cn1cnc2c(N)ncnc21.[Na+]`, for which the EC50 turned out to be 3 nM in [1] and 2 nM in [4]. For the same compound, the Selectivity index in [5] stood at 485; in assay [7] it was 485; in [8], 970; in assay [9], 3233. It took 9700 nM to reach half-maximal cytotoxicity in [6] (CC50).
Turning to `Nc1ccn(C[C@@H](CO)OCP(=O)(O)O)c(=O)n1.O.O` [CIDOFOVIR], the EC50 in assay [1] was 1200 nM; in [2], 25300 nM; in assay [3], 30700 nM; in assay [4] it was 40 nM. In addition, the Selectivity index is more than 7925 in [5], more than 10.3 in [7], more than 12.5 in [8] and more than 264 in assay [9]. The CC50 in [6] is more than 317000 nM.
On to `Nc1ncnc2c1ncn2C[C@@H](CO)OCP(=O)(O)O`, for which the EC50 in [1] came to 820 nM; in assay [4], 160 nM. The Selectivity index is more than 181 in [5], more than 72 in [7], more than 107 in assay [8] and more than 352 in assay [9]. In assay [6], this compound yielded a CC50 of more than 289000 nM.
For the compound `CCCCCCCC/C=C\CCCCCCCCOCCCOP(=O)([O-])CO[C@H](CO)Cn1cnc2c(N)ncnc21.[Na+]`, the concentration for a half-maximal effect (EC50) in [1] was 3 nM; in [2], 18 nM; in assay [3] it was 34 nM; in assay [4], 100 nM. Besides, the Selectivity index turned out to be 750 in [5], 2200 in assay [7], 4156 in assay [8] and 25000 in assay [9]. The CC50 in [6] was found to be 74800 nM.
In the case of `CCCCCCCCCCCCCCCCCCOCCOP(=O)([O-])CO[C@H](CO)Cn1cnc2c(N)ncnc21.[Na+]`, the EC50 in assay [1] and in [4] was 3 nM each time. The Selectivity index is given as 500 in assay [5], 75 in [7], 150 in assay [8] and 500 in assay [9]. The compound also showed a half-maximal cytotoxic concentration (CC50) in [6] of 1500 nM.
Consider `CCCCCCCC/C=C\CCCCCCCCOCCOP(=O)([O-])CO[C@H](CO)Cn1cnc2c(N)ncnc21.[Na+]`, for which the EC50 in assay [1] was determined as 3 nM; in assay [2], 3 nM; in assay [3] it was 7 nM; in assay [4], 40 nM. The Selectivity index in [5] turned out to be 158; in assay [7], 900; in assay [8] it was 2100; in assay [9], 2100. The same compound showed a CC50 in assay [6] of 6300 nM.
As to `CCCCCCCCCCCCCCCCOCCCOP(=O)(O)CO[C@H](CO)Cn1ccc(N)nc1=O` [BRINCIDOFOVIR], the EC50 in [1] turned out to be 0.9 nM; in assay [2], 80 nM; in assay [3], 60 nM; in assay [4] it was 0.9 nM.
